Sampled rows, rich in hits. Any-hit rate of the full collection: about 2.1%.
LMPTP inh = LMPTP (human) inhibition. inhibition, % at 20 µM. recombinant LMPTP-A, OMFP fluorogenic substrate, fluorescence intensity. 360,000 tested, 0.22% active. P24666;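 active means compounds that cut the enzyme signal by at least half of the control window in the single-dose screen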;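 further: plate controls were DMSO wells with enzyme plus substrate for no effect and substrate without enzyme for full effect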
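Test system: LMPTP-A phosphatase enzyme; input: 0.625 nM LMPTP-A final; reagent: OMFP substrate, 400 µM final; compound dosing: 20 µM single dose, 3% DMSO; incubation: 50 min dark incubation at room temperature; measured by: endpoint fluorescence intensity from OMFP dephosphorylation; measure: % inhibition relative to no-enzyme and uninhibited control wells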
SUMO1 PPI mod = alters human SUMO1 binding to SIM partners; P63165; inhibition, % at 20 µM; SUMO1 binding to a labelled peptide, TR-FRET, 1 h; 360,000 tested, 0.33% active; in the data active means inhibition above about 37%
DNMT1 inh = blocks human DNA methyltransferase DNMT1. P26358. DNMT1 molecular beacon, Hinp1I cleavage, fluorescence. inhibition (reported as % activation of signal), % at 10 µM. 360,000 tested, 0.83% active; in the data active means inhibition above about 50%
Target sequence (P26358 504-1616 limits assumed): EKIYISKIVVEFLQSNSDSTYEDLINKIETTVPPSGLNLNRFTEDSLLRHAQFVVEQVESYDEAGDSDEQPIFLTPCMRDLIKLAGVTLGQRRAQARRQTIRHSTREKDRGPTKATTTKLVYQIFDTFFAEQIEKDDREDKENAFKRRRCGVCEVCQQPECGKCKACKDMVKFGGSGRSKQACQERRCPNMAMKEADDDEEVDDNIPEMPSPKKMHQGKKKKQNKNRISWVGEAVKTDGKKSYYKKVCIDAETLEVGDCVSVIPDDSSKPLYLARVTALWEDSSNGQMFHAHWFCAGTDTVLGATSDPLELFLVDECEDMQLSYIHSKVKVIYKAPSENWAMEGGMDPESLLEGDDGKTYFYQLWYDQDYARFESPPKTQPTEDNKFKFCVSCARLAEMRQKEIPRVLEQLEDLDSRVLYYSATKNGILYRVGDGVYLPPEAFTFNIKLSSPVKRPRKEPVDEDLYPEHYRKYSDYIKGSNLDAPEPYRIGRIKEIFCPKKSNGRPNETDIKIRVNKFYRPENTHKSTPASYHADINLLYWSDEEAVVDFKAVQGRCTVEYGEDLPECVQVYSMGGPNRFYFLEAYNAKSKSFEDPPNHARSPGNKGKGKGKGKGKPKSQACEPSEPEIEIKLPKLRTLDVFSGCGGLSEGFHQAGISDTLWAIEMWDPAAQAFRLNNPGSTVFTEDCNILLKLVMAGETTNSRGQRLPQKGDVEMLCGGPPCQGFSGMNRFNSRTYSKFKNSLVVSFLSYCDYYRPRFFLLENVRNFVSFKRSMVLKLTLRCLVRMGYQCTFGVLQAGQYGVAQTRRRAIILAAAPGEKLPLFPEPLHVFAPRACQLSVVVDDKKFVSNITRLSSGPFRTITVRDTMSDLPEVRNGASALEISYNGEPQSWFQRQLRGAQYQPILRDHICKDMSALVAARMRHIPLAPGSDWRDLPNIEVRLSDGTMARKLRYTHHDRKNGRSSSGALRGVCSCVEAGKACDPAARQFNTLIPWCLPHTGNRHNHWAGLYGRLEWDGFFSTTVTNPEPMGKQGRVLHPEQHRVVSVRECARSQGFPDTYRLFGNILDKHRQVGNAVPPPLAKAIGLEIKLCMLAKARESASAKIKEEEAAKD
STEP block = inhibitors of human striatal-enriched phosphatase STEP; P54829; recombinant STEP, OMFP fluorogenic substrate, fluorescence; inhibition, % at 20 µM; 360,000 tested, 0.25% active;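 active means inhibition at 20 µM, scaled per plate between control wells, above about 37%, limit read from the data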;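 further: 0% = DMSO with enzyme and substrate and 100% = substrate only without enzyme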
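System: STEP phosphatase, cell-free reaction; Buffer or medium: Bis-Tris pH 6.0 buffer with DTT, detergent; Incubation: 20 min at room temperature, dark; Measured by: fluorescence, 480/540 nm.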
GRK2 aptamer HTS = human GRK2 inhibition via aptamer displacement. inhibition of aptamer binding, % at 10 µM. 330,000 tested, 0.59% active. bead flow cytometry, FAM-aptamer displacement from GRK2;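 active means inhibition of aptamer binding above 40%, roughly 3 SD of noise, on plates passing a quality check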;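 further: median bead fluorescence of bound FAM aptamer so fluorescent compounds give negative values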
Scp-1 inhibitor = inhibitors of human Scp-1 phosphatase; Q9GZU7; Recombinant Scp1, phosphopeptide, malachite green phosphate absorbance; inhibition, % at 20 µM; 340,000 tested, 0.88% active;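 active means inhibition above about 50% at 20 µM, limit read from the data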;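 further: plate controls were DMSO wells with enzyme for no effect and wells lacking enzyme for full effect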
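Times: enzyme reaction 45 min at room temperature, colour 5 min, stabilisation 30 min. Material: SCP-1 catalytic fragment, aa 76-261. Medium: Acidic Tris acetate buffer with magnesium and detergent. Signal: colorimetric free-phosphate detection, absorbance 630 nm. Read-out basis: % inhibition of SCP-1 phosphate liberation. Reagent: Phosphorylated 17-residue peptide substrate.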
Active calls of the source: *; / = no result shown.

SMILES	LMPTP inh	SUMO1 PPI mod	DNMT1 inh	STEP block	GRK2 aptamer HTS	Scp-1 inhibitor
N=c1c2c(-c3ccccc3)c(-c3ccccc3)n(Cc3ccccc3)c2ncn1CCCn1ccnc1	57*	-10	3	3	0	29
CCc1nc(N)nc(N)c1-c1ccc(Cl)c(N=[N+]=[N-])c1	58*	9	-8	-1	/	5
O=[N+]([O-])c1cccc2c(S(=O)(=O)N3CCCCC3)cccc12	1	-34	0	3	0	-6
O=c1cc2oc3cc(O)c(O)cc3c(-c3ccccc3[N+](=O)[O-])c-2cc1O	90*	27	-5	22	6	5
O=C(O)CCN1C(=O)/C(=C\c2ccc(-c3nc4ccccc4s3)o2)SC1=S	41	87*	109*	79*	31	63*
CCn1cc(C(=O)NCc2ccc3c(c2)OCO3)c(=O)c2cc(F)c(N3CCN(C(=O)c4ccco4)CC3)cc21	53*	8	-16	5	2	9
Nc1[nH]c(=O)[nH]c(=O)c1N=Nc1cccc(Cl)c1	1	-18	0	3	3	35
CCOc1cccc(C(=O)Nc2cccc(-c3nnc(-c4ccc(C)cc4)o3)c2)c1	5	0	66*	0	0	-8
CC(C)(C)c1ccc2cc(F)cc(F)c2n1	-1	7	5	2	/	/
CC(=O)N1CCN(c2ccc(NC(=O)c3cccc(C)c3)cc2)CC1	-3	4	7	-6	4	-4
O=C(Nc1ccc(N2CCCC2)cc1)c1cc(Cl)ccc1Cl	35	90*	53*	1	0	-4
O=C1CC(=O)N(Cc2cccs2)C(=O)N1	0	-4	-9	1	1	-3
O=c1cc(C(F)F)oc2c1ccc1ccccc12	-1	-3	5	-7	0	0
CCOC(=O)Cc1cc(=O)n2[nH]c(C)c(-c3ccc(Cl)cc3)c2n1	-1	0	3	-2	5	-8
Cc1cc(C)c(S(=O)(=O)N2CCN(C(=O)c3ccc(-n4cncn4)c([N+](=O)[O-])c3)CC2)c(C)c1	1	-28	0	1	0	-1
O=C(Nc1cccnc1Cl)c1cc(-c2cccc(O)c2)on1	1	72*	-2	-2	1	-3
COc1ccccc1NC(=O)c1cnc(SCC(=O)NCCc2ccccc2)n(C)c1=O	1	-192	2	1	2	1
Cn1c(CCN2CCN(c3ccccn3)CC2)nc2cc(NC(=O)COc3ccc([N+](=O)[O-])cc3)ccc21	71*	29	1	0	0	-9
CC1(C(=O)NS(=O)(=O)c2cccc(Cl)c2)CCN1C(=O)C/C=C/c1ccccc1 (stereo not given)	6	1	2	-2	/	/
O=C(CCc1c[nH]c2ccccc12)NCCc1ccc(O)cc1	-1	2	-1	-2	0	-8
CCn1nccc1NC(=O)c1csc([C@@H]2O[C@H](CO)[C@H](O)[C@H](O)[C@H]2O)n1	-1	3	3	-3	/	/
Cc1cc(OCC(=O)Nc2nccs2)c2c(C)cc(=O)oc2c1	4	-1	10	3	0	0
NC(=O)c1ccc(NC(=O)COC(=O)CCN2C(=O)c3ccccc3C2=O)cc1	1	-10	-2	0	3	-4
CC1(C(=O)NS(=O)(=O)c2ccc(Cl)cc2)CCN1C(=O)CC1CC1 (stereo not given)	-3	10	4	8	/	/
CC(C1SC(=S)NC1=O)C1SC(=S)NC1=O (stereo not given)	68*	20	-6	2	/	/
SMILES	LMPTP inh	SUMO1 PPI mod	DNMT1 inh	STEP block	GRK2 aptamer HTS	Scp-1 inhibitor
CN(C(=S)NC(=O)C12CC3CC(CC(C3)C1)C2)c1ccc(O)cc1	4	1	-7	1	59*	-9
N#C/C(=C(/O)c1ccc(-c2cccc([N+](=O)[O-])c2)o1)c1nc2ccccc2s1	52*	16	-27	12	/	89*
CCC(=O)c1ccc(OCC(=O)OCC(=O)c2c(N)n(C)c(=O)n(C)c2=O)cc1	-2	1	5	-1	3	-4
CC1=C(SCc2ccccc2)C(=O)c2ccccc2C1=O	6	21	76*	7	/	-10
CN1CCC[C@H]1CCNc1ccc2c(=O)c3ccccc3n(C)c2c1	46	82*	40	9	/	0
CC1=NOC(=O)/C1=C\c1ccc(-c2ccc(Br)cc2)o1	5	15	61*	4	/	1
